This note sets out measurements from ChEMBL document CHEMBL1136227, “Regulation of gene expression by synthetic dimerizers with novel specificity” (Bioorg Med Chem Lett, 2003).

In experiment [1] the target is Peptidyl-prolyl cis-trans isomerase FKBP1A (Homo sapiens, UniProt P62942, F36V). Briefly: Inhibition of binding to Phe36Val (F36V) mutant of FK506 binding protein 12. In outline:
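Fluorescence polarization competition assay with F36V-FKBP12, testing monomeric FKBP ligands. IC50 = monomer concentration reducing probe binding by 50%.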

For experiment [2], the system named is HT-1080. The experiment can be described thus: (§1) Compound was induced transcription stably transfected with constructs encoding separate DNA-binding domain and activation domain proteins in HT1080 human fibrosarcoma cells. It counts as functional. In outline:
(§2)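 HT1080 human fibrosarcoma cells, transiently or stably transfected with separate DNA-binding domain and activation domain fusions, each carrying three tandem F36V-FKBP copies, plus a SEAP reporter responsive to the reconstituted factor. Dimerizer titrated; secreted SEAP measured. EC50 = dimerizer concentration giving 50% of peak SEAP expression; peak level also expressed relative to a reference dimerizer.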

In experiment [3] the test system is HT-1080. The experiment can be described thus: (§3) Compound was induced transcription in transiently transfected with constructs encoding separate DNA-binding domain and activation domain proteins in HT1080 human fibrosarcoma cells. It counts as functional. In outline:
as §2

The subject of experiment [4] is HT-1080. The description is as §3. It counts as functional, cell-based. The method, boiled down:
as §2

For experiment [5], the system named is HT-1080. Described as §1. Type of experiment: functional, cell-based. The method, boiled down:
as §2

Experiment [6] relates to HT-1080. Briefly: Compound was induced transcription stably transfected with constructs encoding separate DNA-binding domain and activation domain proteins in HT1080 human fibrosarcoma cells; No induction. It counts as functional, cell-based. In outline:
as §2

Experiment [7] has as its system HT-1080. The experiment can be described thus: Compound was induced transcription stably transfected with constructs encoding separate DNA-binding domain and activation domain proteins in HT1080 human fibrosarcoma cells;No induction. Type of experiment: functional, cell-based. In outline: as §2

pEC50, pIC50: −log10 of the molar value.

Sequence of Peptidyl-prolyl cis-trans isomerase FKBP1A (P62942 2-108 F37V limits assumed): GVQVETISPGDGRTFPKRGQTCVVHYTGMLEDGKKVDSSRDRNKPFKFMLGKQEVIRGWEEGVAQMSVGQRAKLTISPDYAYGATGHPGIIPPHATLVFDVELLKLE

As for `CC[C@H](C(=O)N1CCCC[C@H]1C(=O)O[C@H](CCc1ccccc1)c1cccc(OCC(=O)O)c1)c1cc(OC)c(OC)c(OC)c1`, in experiment [1], the negative-log IC50 (pIC50) is 8.26.

The compound `CC[C@@H]1/C=C(\C)C[C@H](C)C[C@H](OC)[C@H]2OC(C(=O)C(=O)N3CCCCC3C(=O)O[C@H](/C(C)=C/[C@@H]3CC[C@@H](O)[C@H](OC)C3)[C@H](C)[C@@H](O)CC1=O)[C@H](C)C[C@H]2OC` (some centres undefined) gave a pIC50 in experiment [1] of 7.92.

With `CC[C@H](C(=O)N1CCCC[C@H]1C(=O)O[C@H](CCc1ccc(OC)c(OC)c1)c1cccc(OCC(=O)O)c1)c1cc(OC)c(OC)c(OC)c1` (stereo in doubt; form 1), the pIC50 in experiment [1] is 8.09.

Regarding `CCC(CC)NC(=O)N1CCCC[C@H]1C(=O)O[C@H](CCc1ccc(OC)c(OC)c1)c1cccc(OCC(=O)NCCNC(=O)COc2cccc([C@@H](CCc3ccc(OC)c(OC)c3)OC(=O)[C@@H]3CCCCN3C(=O)NC(CC)CC)c2)c1`, the values for the Expression in experiment [2] and in experiment [3] were 106% and 138%, respectively. For the same compound, the pEC50 was 7.96 in experiment [4] and 7.72 in experiment [5].

Regarding `CC[C@H](C(=O)N1CCCC[C@H]1C(=O)O[C@H](CCc1ccc(OC)c(OC)c1)c1cccc(OCC(=O)NCCNC(=O)COc2cccc([C@@H](CCc3ccc(OC)c(OC)c3)OC(=O)[C@@H]3CCCCN3C(=O)[C@@H](CC)c3cc(OC)c(OC)c(OC)c3)c2)c1)c1cc(OC)c(OC)c(OC)c1` (stereo in doubt; form 1) [RIMIDUCID], in experiment [4], the pEC50 is 8.52.

`CC[C@H](C(=O)N1CCCC[C@H]1C(=O)O[C@H](CCc1ccc(OC)c(OC)c1)c1cccc(OCC(=O)NCCNC(=O)COc2cccc([C@@H](CCc3ccc(OC)c(OC)c3)OC(=O)[C@@H]3CCCCN3C(=O)[C@@H](CC)c3cc(OC)c(OC)c(OC)c3)c2)c1)c1cc(OC)c(OC)c(OC)c1` (stereo in doubt; form 2) [RIMIDUCID] displayed an Expression in experiment [3] of 79%. The EC50 result in experiment [6] is recorded as “No induction”.

`CCC(C)(C)C(=O)C(=O)N1CCCC[C@H]1C(=O)O[C@H](CCc1ccc(OC)c(OC)c1)c1cccc(OCC(=O)O)c1` gave a pIC50 in experiment [1] of 7.36.

Compound `CO[C@H]1C[C@@H](C)C/C(C)=C/[C@@H](C/C=C/CC2/C=C(\C)C[C@H](C)C[C@H](OC)[C@H]3O[C@@](O)(C(=O)C(=O)N4CCCCC4C(=O)O[C@H](/C(C)=C/[C@@H]4CC[C@@H](O)[C@H](OC)C4)[C@H](C)[C@@H](O)CC2=O)[C@H](C)C[C@H]3OC)C(=O)C[C@H](O)[C@@H](C)[C@@H](/C(C)=C/[C@@H]2CC[C@@H](O)[C@H](OC)C2)OC(=O)C2CCCCN2C(=O)C(=O)C2O[C@H]1[C@H](OC)C[C@H]2C` (some centres undefined) returned an Expression in experiment [3] of 39%. In experiment [4], this compound had a pEC50 of 6.72. Further, the EC50 entry in experiment [6] is listed as “No induction”.

`CC[C@H](C(=O)N1CCCC[C@H]1C(=O)O[C@H](CCc1ccc(OC)c(OC)c1)c1cccc(OCC(=O)O)c1)c1ccc2c(c1)OCO2` had a pIC50 in experiment [1] of 7.59.

For `CC[C@H](C(=O)N1CCCC[C@H]1C(=O)O[C@H](CCc1ccc(OC)c(OC)c1)c1cccc(OCC(=O)NCCNC(=O)COc2cccc([C@@H](CCc3ccc(OC)c(OC)c3)OC(=O)[C@@H]3CCCCN3C(=O)[C@@H](CC)c3ccccc3)c2)c1)c1ccccc1`, the Expression in experiment [2] and in experiment [3] was 100% in each case. Also, the figures for the pEC50 in experiment [4] and in experiment [5] were 8.40 and 8.10, respectively.

Take `COc1ccc(CC[C@@H](OC(=O)[C@@H]2CCCCN2C(=O)[C@@H](C)c2cc(OC)c(OC)c(OC)c2)c2cccc(OCC(=O)O)c2)cc1OC`: the negative-log IC50 (pIC50) in experiment [1] is 8.09.

For `CC[C@H](C(=O)N1CCCC[C@H]1C(=O)O[C@H](CCc1ccc(OC)c(OC)c1)c1cccc(OCC(=O)NCCNC(=O)COc2cccc([C@@H](CCc3ccc(OC)c(OC)c3)OC(=O)[C@@H]3CCCCN3C(=O)[C@@H](CC)c3ccc4c(c3)OCO4)c2)c1)c1ccc2c(c1)OCO2`, the results for the Expression in experiment [2] and in experiment [3] were 53% and 105%, respectively. Further, the pEC50 in experiment [4] is 8.22; in experiment [5], 8.05.

As for `CCC(C)(C)C(=O)C(=O)N1CCCC[C@H]1C(=O)O[C@H](CCc1ccc(OC)c(OC)c1)c1cccc(OCC(=O)NCCNC(=O)COc2cccc([C@@H](CCc3ccc(OC)c(OC)c3)OC(=O)[C@@H]3CCCCN3C(=O)C(=O)C(C)(C)CC)c2)c1`, the Expression was 17% in experiment [2] and 149% in experiment [3]. The pEC50 in experiment [4] was 6.75; in experiment [5], 6.53.

For `COc1ccc(CC[C@@H](OC(=O)[C@@H]2CCCCN2C(=O)Cc2ccccc2)c2cccc(OCC(=O)NCCNC(=O)COc3cccc([C@@H](CCc4ccc(OC)c(OC)c4)OC(=O)[C@@H]4CCCCN4C(=O)Cc4ccccc4)c3)c2)cc1OC`, the Expression in experiment [2] stood at 7%; in experiment [3] it was 150%. For the same compound, the pEC50 is 7.70 in experiment [4] and 8.00 in experiment [5].

The compound `CC[C@H](C(=O)N1CCCC[C@H]1C(=O)O[C@H](CCc1cccnc1)c1cccc(OCC(=O)O)c1)c1cc(OC)c(OC)c(OC)c1` had a negative logarithm of the IC50 (pIC50) in experiment [1] of 7.82.

In experiment [3], `CC[C@H](C(=O)N1CCCC[C@H]1C(=O)O[C@H](CCc1cccnc1)c1cccc(OCC(=O)NCCNC(=O)COc2cccc([C@@H](CCc3cccnc3)OC(=O)[C@@H]3CCCCN3C(=O)[C@@H](CC)c3cc(OC)c(OC)c(OC)c3)c2)c1)c1cc(OC)c(OC)c(OC)c1` displayed an Expression of 29%. The pEC50 in experiment [4] was 7.09. In addition, in experiment [6], the EC50 result is “No induction”.

In experiment [3], `CC[C@H](C(=O)N1CCCC[C@H]1C(=O)O[C@H](CCc1ccccc1)c1cccc(OCC(=O)NCCNC(=O)COc2cccc([C@@H](CCc3ccccc3)OC(=O)[C@@H]3CCCCN3C(=O)[C@@H](CC)c3cc(OC)c(OC)c(OC)c3)c2)c1)c1cc(OC)c(OC)c(OC)c1` displayed an Expression of 97%. Besides, the negative-log EC50 (pEC50) in experiment [4] was 7.24. Moreover, in experiment [6], the EC50 entry was “No induction”.

Compound `CCC(CC)NC(=O)N1CCCC[C@H]1C(=O)O[C@H](CCc1ccc(OC)c(OC)c1)c1cccc(OCC(=O)O)c1` showed a pIC50 in experiment [1] of 7.19.

As for `CC[C@H](C(=O)N1CCCC[C@H]1C(=O)O[C@H](CCc1ccc(OC)c(OC)c1)c1cccc(OCC(=O)O)c1)c1cc(OC)c(OC)c(OC)c1` (stereo in doubt; form 2), the pIC50 in experiment [1] was 8.09.

Turning to `COc1ccc(CC[C@@H](OC(=O)[C@@H]2CCCCN2C(=O)[C@@H](C)c2cc(OC)c(OC)c(OC)c2)c2cccc(OCC(=O)NCCNC(=O)COc3cccc([C@@H](CCc4ccc(OC)c(OC)c4)OC(=O)[C@@H]4CCCCN4C(=O)[C@@H](C)c4cc(OC)c(OC)c(OC)c4)c3)c2)cc1OC`, the Expression in experiment [3] is 89%. For the same compound, the EC50 result in experiment [7] is listed as “No induction”. In addition, in experiment [4], the pEC50 was 8.40.

By pIC50 is commonly meant the IC50 on a negative log10 scale, so that one unit is a factor of ten. The term pEC50 denotes the negative decadic logarithm of the EC50, by convention in mol/L. The low end stands for a large EC50, the high end for a small EC50.
